Measured values from ChEMBL document CHEMBL3734686, “Synthesis, Photophysical Properties, and Biological Evaluation of trans-Bisthioglycosylated Tetrakis(fluorophenyl)chlorin for Photodynamic Therapy” (J Med Chem, 2015).
pEC50: −log10 of the molar value.

Key:
[1] = test system: HeLa; assay: Dark cytotoxicity against human HeLa cells at 0.5 uM assessed as cell survival preincubated for 24 hrs measured by WST-8 assay in absence of photoirradiation; type: cell-based
Procedure, shortened: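 HeLa cells were seeded at 5 × 10^3 per well in DMEM with 10% FCS and grown for 24 h at 37°C. They were then exposed for 24 h to 0.5 µM photosensitizer (1% DMSO final), washed, and not irradiated. Viability was read 24 h later by WST-8 absorbance at 450 nm and expressed as percent of untreated wells.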

[2] = Induction of reactive oxygen generation assessed as quantum yield of hydrogen peroxide generation in O2 saturated PBS containing 1% DMSO under photoirradiation by spectrometry relative to control hematoporphyrin; type: physicochemical; settings: buffer
Procedure, shortened: (§1)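 Photosensitizer (1.00 µM) with HPF (2.00 µM) in PBS containing 1% DMSO, oxygenated 1 min, irradiated with 100-W halogen lamp through λ>500 nm cutoff filter at 37°C; hematoporphyrin as reference.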

[3] = test system: HeLa; assay: Photocytotoxicity against human HeLa cells assessed as cell survival preincubated for 24 hrs followed by irradiation at 16 J/cm2 measured at 24 hrs by WST-8 assay; type: functional, cell-based; settings: light or radiation study
Procedure, shortened: (§2)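 Cells (5 × 10^3/well) in DMEM with 10% FCS, 24 h at 37°C, 5% CO2; photosensitizer 1–50000 nM (1% DMSO final) for 24 h, washed, fresh medium. Irradiated with 100-W halogen lamp through λ>500 nm or λ>600 nm cutoff filter to 16 J·cm−2; WST-8 absorbance at 450 nm 24 h later, survival normalized to no-drug wells.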

[4] = Induction of reactive oxygen generation assessed as quantum yield of hydroxyl radical generation in O2 saturated PBS containing 1% DMSO under photoirradiation by spectrometry relative to control hematoporphyrin; type: physicochemical; settings: buffer; procedure, shortened: as §1
[5] = Induction of reactive oxygen generation assessed as quantum yield of singlet oxygen generation in O2 saturated D2O containing 0.1% DMSO by spectrometry; type: physicochemical
Procedure, shortened: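 Photosensitizer in D2O with 0.1% DMSO, absorbance set to 0.4 at its excitation wavelength, oxygen-purged 1 min; singlet-oxygen luminescence recorded with NIR photomultiplier cooled to 193 K; TPPS as reference.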

[6] = test system: HeLa; assay: Drug uptake in human HeLa cells at 0.1 uM after 24 hrs by spectrophotometrical analysis; type: ADME, cell-based
Procedure, shortened: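 HeLa cells (2.5 × 10^6/well) in DMEM with 10% FCS, preincubated 24 h at 37°C; photosensitizer added to 0.1 µM final (1% DMSO) for 24 h, two wells each. Cells washed twice with PBS, lysed in DMSO, Soret-band absorbance read against DMSO calibration; mean of three replicate experiments.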

[7] = Photocytotoxicity against rat RGK1 cells assessed as cell survival preincubated for 24 hrs followed by irradiation at 16 J/cm2 measured at 24 hrs by WST-8 assay; type: functional, cell-based; settings: RGK1, light or radiation study; procedure, shortened: as §2
[8] = test system: 4T1; assay: Photocytotoxicity against mouse 4T1 cells assessed as cell survival preincubated for 24 hrs followed by irradiation at 16 J/cm2 measured at 24 hrs by WST-8 assay; type: functional, cell-based; settings: 4T1, light or radiation study; procedure, shortened: as §2
[9] = Photocytotoxicity against human U87 cells assessed as cell survival preincubated for 24 hrs followed by irradiation at 16 J/cm2 measured at 24 hrs by WST-8 assay; type: functional, cell-based, U-87MG ATCC; settings: U-87 MG, light or radiation study; procedure, shortened: as §2
[10] = Photocytotoxicity against mouse B16-F1 cells assessed as cell survival preincubated for 24 hrs followed by irradiation at 16 J/cm2 measured at 24 hrs by WST-8 assay; type: functional, cell-based; settings: B16-F1, light or radiation study; procedure, shortened: as §2
[11] = test system: U-251; assay: Photocytotoxicity against human U251 cells assessed as cell survival preincubated for 24 hrs followed by irradiation at 16 J/cm2 measured at 24 hrs by WST-8 assay; type: functional, cell-based; settings: U-251, light or radiation study; procedure, shortened: as §2
[12] = test system: T98G; assay: Photocytotoxicity against human T98G cells assessed as cell survival preincubated for 24 hrs followed by irradiation at 16 J/cm2 measured at 24 hrs by WST-8 assay; type: functional, cell-based; settings: light or radiation study; procedure, shortened: as §2
[13] = Ratio of drug level in tumor to skin in iv dosed BDXI rat implanted with rat LSBD1 cells after 24 hrs; type: ADME, organism-based; settings: in vivo

Ratio [2] | Ratio [4] | Activity [5] | Drug uptake [6] | Structure (SMILES) | Activity [1] | pEC50 [3] | also measured
1.7 | 1.1 | 0.17 | Active | CN1CC2C3=N/C(=C(/c4c(F)c(F)c(S[C@@H]5O[C@H](CO)[C@@H](O)[C@H](O)[C@H]5O)c(F)c4F)C4=N/C(=C(/c5c(F)c(F)c(S[C@@H]6O[C@H](CO)[C@@H](O)[C@H](O)[C@H]6O)c(F)c5F)c5ccc([nH]5)/C(c5c(F)c(F)c(S[C@@H]6O[C@H](CO)[C@@H](O)[C@H](O)[C@H]6O)c(F)c5F)=C5/C=CC(=N5)C3c3c(F)c(F)c(S[C@@H]5O[C@H](CO)[C@@H](O)[C@H](O)[C@H]5O)c(F)c3F)C=C4)C2C1 (stereo partly drawn) | Non-toxic | 7.30 | –
1 | 1 | – | – | CC1=C(CCC(=O)O)c2cc3[nH]c(cc4nc(cc5[nH]c(cc1n2)c(C)c5C(C)O)C(C)=C4C(C)O)c(C)c3CCC(=O)O (stereo not drawn) [HEMATOPORPHYRIN] | – | – | –
– | – | 0.72 | – | O=S(=O)(O)c1ccc(-c2c3nc(c(-c4ccc(S(=O)(=O)O)cc4)c4ccc([nH]4)c(-c4ccc(S(=O)(=O)O)cc4)c4nc(c(-c5ccc(S(=O)(=O)O)cc5)c5ccc2[nH]5)C=C4)C=C3)cc1 | – | – | –
– | – | – | – | OC[C@H]1O[C@@H](Oc2ccc(/C3=C4\C=CC(=N4)C(c4ccc(O[C@@H]5O[C@H](CO)[C@@H](O)[C@H](O)[C@H]5O)cc4)C4=N/C(=C(/c5ccc(O[C@@H]6O[C@H](CO)[C@@H](O)[C@H](O)[C@H]6O)cc5)c5ccc([nH]5)/C(c5ccc(O[C@@H]6O[C@H](CO)[C@@H](O)[C@H](O)[C@H]6O)cc5)=C5/C=CC3=N5)C=C4)cc2)[C@H](O)[C@@H](O)[C@@H]1O (stereo partly drawn) | – | 5.30 | –
0.8 | 7.7 | 0.16 | Active | OC[C@H]1O[C@@H](Sc2c(F)c(F)c(/C3=C4\C=CC(=N4)C(c4c(F)c(F)c(F)c(F)c4F)C4=N/C(=C(/c5c(F)c(F)c(S[C@@H]6O[C@H](CO)[C@@H](O)[C@H](O)[C@H]6O)c(F)c5F)c5ccc([nH]5)/C(c5c(F)c(F)c(F)c(F)c5F)=C5/C=CC3=N5)C=C4)c(F)c2F)[C@H](O)[C@@H](O)[C@@H]1O (stereo partly drawn) | Non-toxic | 8.00 | pEC50 [7]: 8.00; pEC50 [8]: 8.00; pEC50 [9]: 8.00; pEC50 [10]: 9.00; pEC50 [11]: 8.00; pEC50 [12]: 8.00
– | – | – | – | Oc1cccc(-c2c3nc(c(-c4cccc(O)c4)c4ccc([nH]4)c(-c4cccc(O)c4)c4nc(c(-c5cccc(O)c5)c5ccc2[nH]5)CC4)C=C3)c1 [TEMOPORFIN] | – | – | Ratio [13]: 3
